M4 ag: agonists of human muscarinic M4 receptor (CHRM4). P08173. CHO-K1 hM4/Gqi5, Fluo-8 calcium fluorescence; vehicle 0%, full acetylcholine response 100%. activation, % at 3 µM. hit rate 0.14% among 360,000;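 active = activation above the run mean over all test wells plus 3 SD, cut at about 32% in these data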;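 note: peak over basal fluorescence ratio per well then scaled between controls; 0% = DMSO wells and 100% = acetylcholine at EC100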
Target sequence (P08173 whole entry, looked up): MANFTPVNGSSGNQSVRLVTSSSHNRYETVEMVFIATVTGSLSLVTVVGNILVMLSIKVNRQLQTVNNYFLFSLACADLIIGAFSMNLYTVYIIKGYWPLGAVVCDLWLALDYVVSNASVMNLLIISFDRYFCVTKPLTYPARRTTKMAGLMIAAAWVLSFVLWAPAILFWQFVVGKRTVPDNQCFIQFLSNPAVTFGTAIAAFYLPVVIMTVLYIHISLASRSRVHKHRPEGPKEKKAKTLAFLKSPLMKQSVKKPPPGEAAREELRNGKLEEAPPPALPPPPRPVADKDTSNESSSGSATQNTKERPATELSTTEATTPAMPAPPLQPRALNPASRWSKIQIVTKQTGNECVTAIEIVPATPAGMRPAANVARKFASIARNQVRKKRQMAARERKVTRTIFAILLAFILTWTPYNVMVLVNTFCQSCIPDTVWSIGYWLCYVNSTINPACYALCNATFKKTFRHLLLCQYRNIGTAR
CHRM4 antagonist: blocks acetylcholine activation of human M4 receptor; P08173; hit rate 0.73% among 360,000; inhibition, % at 3 µM; AID 624125; CHO-hM4 cells, ACh EC80, Fluo-8 calcium fluorescence;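 active = inhibition above its plate's cutoff, the mean inhibition of sample wells plus 3 SD, cut at about 27% in these data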;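 note: 0% = acetylcholine EC80 with DMSO and 100% = DMSO without agonist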
M5 PAM: CHRM5 positive allosteric modulation; P08912; activation, % at 3 µM; CHO-K1 hM5, Fluo-8 calcium, ACh EC20 PAM; 0% = ACh EC20, 100% = ACh EC100; hit rate 0.3% among 360,000;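 active = activation above the run cutoff, the mean activation of all test compounds plus 3 SD, cut at about 18% in these data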
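system = human M5 receptor in CHO-K1 cells | compound = one concentration, 3 µM final (nominal) | schedule = Post-acetylcholine fluorescence recording 140 s | signal = Fluo-8 calcium dye fluorescence, kinetic read | benchmarks = low control EC20 acetylcholine (0%), high control EC100 acetylcholine (100%) | repeats = singlicate, one well per test compound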
M5 ag: agonists of human muscarinic M5 receptor (CHRM5) | P08912 | CHO-K1 hM5 cells, Fluo-8 calcium fluorescence; 0% DMSO wells, 100% maximal acetylcholine response | activation, % at 3 µM | hit rate 0.19% among 360,000 | AID 624037;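 active = activation above the run's mean over test compounds plus 3 SD, cut at about 23% in these data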;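 note: signal is peak over basal fluorescence ratio across the kinetic read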
CHRM5 antagonist: CHRM5 antagonism in calcium assay | P08912 | hit rate 0.59% among 360,000 | inhibition, % at 3 µM | CHO-hM5 cells, Fluo-8 calcium fluorescence, ACh EC80;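 active = inhibition above a per-plate cutoff, the mean of that plate's test compounds plus 3 SD, cut at about 27% in these data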;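 note: 0% = acetylcholine EC80 with DMSO and 100% = DMSO without agonist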
M4 PAM: potentiates acetylcholine response at human M4 receptor. AID 624126. hit rate 0.4% among 360,000. activation, % at 3 µM. P08173. CHO-K1 hM4/Gqi5, Fluo-8 calcium fluorescence, ACh EC20; 0% = ACh EC20, 100% = maximal ACh;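 active = activation above its plate's cutoff, the mean activation of sample wells plus 3 SD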
* marks the source's active call; other numbers are inactive results. Sampled rows, rich in hits. Any-hit rate of the full collection: about 1.9%.

SMILES	M4 ag	CHRM4 antagonist	M5 PAM	M5 ag	CHRM5 antagonist	M4 PAM
COc1ccc(-c2cc(C(=O)N3CCN(c4ccccc4F)CC3)c3ccccc3n2)c(OC)c1	17.8	19.9	-9.6	-3.3	36.0*	-3.4
CC(C)(C)c1ccc(NC(=O)c2cc[n+]([O-])cc2)cc1	0.8	0.1	0.4	-1.8	16.8	1.2
COc1ccc(NC(=S)NCCc2ccc(S(N)(=O)=O)cc2)c(OC)c1	17.0	3.1	-20.2	0.0	27.1*	-11.4
CCc1nc2ccc(C(=O)Nc3ccc(OC)c(OC)c3)cn2c1N(C)Cc1nccs1	9.5	-10.0	-7.8	1.8	7.0	-0.4
COc1ccc2c(c1)OC[C@H]1[C@H]2N2C(=O)c3cc(F)ccc3NC(=O)[C@@]2(C)[C@H]1c1ccccc1	3.7	56.7*	-27.5	-6.1	12.2	-14.7
CC(=O)Nc1ccc(Sc2ccc([N+](=O)[O-])o2)cc1	-0.4	3.8	-10.2	-3.4	14.1	5.3
Nc1cc(C(F)(F)F)ccc1Nc1ccccc1	-0.6	1.2	5.0	-0.9	-7.0	-0.4
COC(=O)c1ccc(Nc2ccc3nonc3c2[N+](=O)[O-])cc1	0.4	-4.2	0.8	0.1	-0.7	-1.3
Cc1[nH]c(=O)[nH]c(=O)c1/C=N/NC(=O)[C@H](C)N	-0.1	0.5	-8.1	-1.3	14.9	-0.8
O=C1c2ccccc2-c2onc3ccc(NCc4ccco4)c1c23	10.4	16.4	-10.0	16.1	21.7	-6.8
Clc1cccc2c1Sc1ccccc1CC2N1CCNCC1 (stereo not drawn)	18.8	67.7*	-18.6	-3.3	77.7*	-20.2
N=C1/C(=C/c2coc3ccccc3c2=O)C(=O)N=C2SC(c3ccco3)=NN12	64.3*	23.2	-35.4	222.9*	53.4*	-19.4
O=C(Cn1c(=O)cnc2ccccc21)Nc1ccccc1N1CCOCC1	1.7	1.3	28.0*	2.6	-33.9	4.5
CCCCCCCCC[n+]1cccc2c3ccccc3ccc21	3.4	69.7*	-20.4	-3.6	40.7*	-21.9
S=c1[nH]nc(-c2cccnc2)n1C1CCCCC1	1.2	-1.4	3.8	-3.8	11.1	25.8*
Cc1ccccc1NC1=NS(=O)(=O)c2ccccc21	0.3	-10.1	0.6	-1.3	-3.8	1.7
O=C(NNC(=S)Nc1cccc(C(F)(F)F)c1)c1cccc(Cl)c1	17.3	6.7	-21.8	3.9	45.7*	-8.5
COc1ccc(C2=NS(=O)(=O)N(C)C(C(=O)N3CCOCC3)=C2)cc1	4.8	0.2	-5.7	2.8	6.5	-8.1
Cc1cc([N+](=O)[O-])nn1CCC(=O)Nc1nccs1	3.4	-8.1	18.3*	4.7	-33.6	19.4
Cc1ccc(-n2c(SCC(N)=O)nc(O)cc2=O)cc1	0.6	4.5	-3.0	0.5	4.4	-1.0
O=C(Cn1cc(C(F)(F)F)ccc1=O)NCC1CCCO1 (stereo not drawn)	0.6	6.0	3.4	3.2	1.5	9.6
Cc1ccc(S(=O)(=O)N(C)c2ccc(OC(=O)CN3C(=O)NC4(CCCC4)C3=O)cc2)cc1C	10.8	2.0	-4.0	1.4	-2.5	-3.9
COc1ccc(-n2nc3c(N4CCC(C(=O)N5CCC(C)CC5)CC4)nnc(C)c3c2C)cc1	0.6	20.5	-14.9	-5.1	42.9*	-12.2
C=CC[N+]1(CC#CCOC(c2ccccc2)c2ccccc2)CCOCC1	-0.1	9.7	0.1	-7.3	0.7	-11.4
O=C(CN(CCO)Cc1ccccc1)N1CCN(S(=O)(=O)c2ccccc2)CC1	0.3	1.2	0.6	-2.8	-1.4	2.4
SMILES	M4 ag	CHRM4 antagonist	M5 PAM	M5 ag	CHRM5 antagonist	M4 PAM
COc1cccc(CNC(=O)C2Cc3cc(S(=O)(=O)N4CCCC4)ccc3N2C(C)=O)c1OC (stereo not drawn)	1.5	-2.4	-1.2	-4.3	0.2	17.3*
CCOC(=O)C1CCCN(c2nc3c(C)cccn3c(=O)c2/C=C(\C#N)C(=O)NCc2ccco2)C1 (stereo not drawn)	6.3	1.3	-27.0	31.0*	12.8	-24.5
COc1ccc(N2CCN(C(=O)COC(=O)/C=C/c3ccc(OC(F)F)cc3)CC2)cc1	1.0	-21.0	-1.0	3.0	0.3	23.1*
CC(=O)NCCCc1nc2ccccc2n1Cc1ccccc1C	1.6	26.8*	1.8	3.3	0.2	10.2
Cc1cc(C)nc(Nc2nc3ccccc3o2)n1	0.4	-9.8	-8.7	-3.2	15.1	-6.2
CCN(CC)CCNC(=O)c1ccc(NC(=O)C2CC(=O)N(CCc3ccc(OC)c(OC)c3)C2)cc1 (stereo not drawn)	1.8	1.0	1.8	-1.9	9.9	5.2
COCCN(C(=O)COC(=O)C12CC3CC(CC(Cl)(C3)C1)C2)c1c(N)n(Cc2ccccc2)c(=O)[nH]c1=O	1.5	-15.1	1.4	2.2	-0.9	27.0*
OC[C@@H]1CN(Cc2ccccc2)C[C@H](n2cnc3c(NCc4ccco4)ncnc32)O1	3.2	-2.8	-0.4	2.1	-1.3	-1.0
COc1ccc(CNC(=O)Nc2nc(C(N)Cc3ccc(C(F)(F)F)cc3)cs2)cc1 (stereo not drawn)	20.5	20.7	2.8	6.6	1.9	4.5
CCCCCCCC1CC(=O)C=C(C)C1C(=O)OCC (stereo not drawn)	-0.6	-0.6	-4.2	-3.9	14.1	11.7*
COCCNC(=O)c1cc(-c2ccccc2)sc1N	3.6	4.0	0.6	2.7	8.3	-0.3
C[C@@]12C(=O)Nc3ccc(Br)cc3C(=O)N1[C@H]1c3ccccc3OC[C@@H]1[C@@H]2c1ccccc1	1.9	35.4*	-21.4	2.6	15.3	-8.9
CN(c1ccccc1)S(=O)(=O)c1cccc(NC(=O)CSc2nnc(N)s2)c1	13.4	11.1	-17.4	3.9	16.5	-13.6
O=C(O)CC1(CC(=O)Nc2ccc(F)cc2F)CCCCC1	0.1	2.4	19.3*	2.8	-1.5	-3.8
CC(C)(C)c1ccc(C(=O)Nc2cccc(S(=O)(=O)NC3=NCCC3)c2)cc1	4.8	3.5	-7.3	-7.8	4.6	1.7
C[C@H]1CN([C@@H](C)CO)C(=O)Cc2cc(NC(=O)CCC(F)(F)F)ccc2O[C@H]1CN(C)S(=O)(=O)c1ccc(Cl)cc1	1.1	36.3*	5.8	-5.5	-2.9	-15.1
CC[C@@]1(C(=O)OC)N[C@H](CN(C)S(=O)(=O)c2ccc(F)cc2)[C@@H]2C(=O)N(C)C(=O)[C@@H]21	0.5	-15.2	1.9	-1.0	-3.0	3.4
Cc1cccc(C(=O)NNC(=S)NC(=O)c2cccs2)c1	129.4*	-4.7	-36.2	65.5*	6.7	-18.4

From PubChem BioAssay
